C8 TRAIL sens = sensitizes caspase-8 expressing cells to TRAIL; NB7+C8 cells + TRAIL, ATPlite viability luminescence; inhibition (viability loss, TRAIL sensitization), % at 10 µM; actives 1% (n = 360,000);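 active = compounds causing at least 50% loss of cell viability in the single-dose screen, relative to plate controls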
STAT1 inh = STAT1 signaling inhibition. NIH 3T3 STAT1-luciferase reporter, IFN-gamma, luminescence. inhibition, % at 5.5 µM. actives 0.35% (n = 200,000);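 active = inhibition above a set limit, the mean inhibition across all tested compounds plus 3 SD, cut at about 34% in these data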;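 note: 0% = IFN-gamma with DMSO and 100% = IFN-gamma with 300 µM nifuroxazide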
PPC-1+TRAIL kill = compounds killing PPC-1 cancer cells with TRAIL present (potentiator screen, no TRAIL-free arm) | AID 1443 | actives 0.41% (n = 220,000) | cell killing (% activity), % at 4 µM or 5 µM | PPC-1 cells + TRAIL, ATPLite viability luminescence;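 active = cell killing above 50% in the first pass at 4 µM, then a duplicate retest at 5 µM averaging 50% or more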;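 note: plate controls were cells with TRAIL plus DMSO for no effect and medium-only wells lacking cells for full effect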
STAT3 inh = inhibitors of IL-6 induced STAT3 signaling. U3A cells, IL-6 STAT3-luciferase reporter, luminescence; host cell line lacks STAT1. inhibition, % at 5.5 µM. actives 0.89% (n = 190,000);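 active = inhibition above the mean inhibition across all screened compounds plus 3 SD, cut at about 44% in these data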;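 note: 0% = DMSO only wells and 100% = 100 µM nifuroxazide control wells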
STAT3 act-1 = increases IL-6 driven STAT3 reporter signal. U3A cells, IL-6 STAT3-luciferase reporter, luminescence; 100% = signal with IL-6 EC80 alone. activation (% of control), % at 5.6 µM. actives 0.91% (n = 190,000). AID 871;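 active = activation above the screen-wide mean of compound activation plus 3 SD, cut at about 130% in these data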;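 note: 0% = background luminescence of wells with medium and substrate only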
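Material: human STAT1-deficient U3A cells with stable STAT3-luciferase reporter / Probe or stimulus: IL-6 stimulus at 33 ng/mL final / Schedule: 1 h compound pre-exposure, 6 h IL-6 stimulation, 37 °C / Technique: luminescence / Read-out basis: percent of IL-6-only median luminescence / Control set: IL-6-only high control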
HSP90 inh = HSP90 refolding inhibition in rabbit reticulocyte lysate | inhibition, % at 5.6 µM | actives 0.91% (n = 290,000) | luciferase refolding luminescence, 3 h;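 active = inhibition above the screen-wide mean plus 3 SD, computed separately per campaign, cut at about 16% in these data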;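 note: 0% = DMSO wells and 100% = 60 µM geldanamycin wells; inhibitors lower the luminescence because luciferase stays unfolded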
STAT3 act-2 = confirmation of STAT3 signaling activators; shares compounds with STAT3 act-1; U3A STAT3-luciferase reporter, IL-6 potentiation, luminescence; U3A cells lack STAT1; 100 means same as IL-6 alone; potentiation (% of control), % at 5.7 µM; actives 64% (n = 1,200); AID 1267;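 active = percent activation of the STAT3 luciferase reporter above a set limit taken from the earlier primary screen, cut at about 130% in these data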;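 note: 0% = background signal of medium plus substrate and 100% = median of IL-6 with DMSO wells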
NFkB act 2 = NF-kappaB activation in STAT3 activator counter-screen. actives 11% (n = 1,200). activation (% of control), % at 5.7 µM. human cells, NF-kappaB reporter activation. shares compounds with STAT3 act-1; in the data active = activation above about 120%;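 note: reporter induced by TNF-alpha stimulation; 100% = median of stimulated DMSO wells and 0% = no signal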
STAT1 act STAT3c = counter-screen for STAT3 activators: STAT1 activation. shares compounds with STAT3 act-1. activation (% of control), % at 5.7 µM. actives 13% (n = 1,200). NIH 3T3 STAT1-luciferase reporter, IFN-gamma, luminescence. AID 1318;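 active = activation above the solvent-only control well mean plus 3 SD, set per screening run, cut at about 120% in these data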;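 note: 100% = IFN-gamma with DMSO median signal so 100% means no change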
Starred values were filed as active, the others as inactive. Shown are actives, neighbours in structure and some others; about 2.3% of the full set was active somewhere.

CN(CCCC[C@H](CNCc1ccc(-c2ccccc2)cc1)N1C[C@H](c2ccccc2)N(CCc2ccc(Cl)c(Cl)c2)C(=O)C1=O)Cc1ccc(-c2ccccc2)cc1 was read as PPC-1+TRAIL kill 5.1.
For COc1ccc(Cl)cc1S(=O)(=O)N1CCC(C(=O)NCc2ccccn2)CC1 the results were C8 TRAIL sens -14.1.
Screening O=C(c1ccccc1)N1CCCC(c2nc3c(nnn3Cc3ccccc3)c(=O)[nH]2)C1 (centres undefined) returned C8 TRAIL sens -2.5, STAT1 inh -3.4, PPC-1+TRAIL kill 16.8, STAT3 inh -51.5, STAT3 act-1 148.0*, HSP90 inh 0.0, STAT3 act-2 97.1, NFkB act 2 106.4 and STAT1 act STAT3c 105.7.
For O=C(CSc1ccc(-c2nc3ccccc3[nH]2)cn1)Nc1ccc(S(=O)(=O)N2CCCC2)cc1 the results were C8 TRAIL sens 8.1, STAT1 inh -1.9, PPC-1+TRAIL kill 3.0, STAT3 inh -8.8, STAT3 act-1 105.0 and HSP90 inh -2.8.
CCn1c(N2CCN(CC(=O)c3c[nH]c4ccccc34)CC2)nc2c1c(=O)[nH]c(=O)n2C was read as C8 TRAIL sens 3.2, STAT1 inh 8.1, PPC-1+TRAIL kill 9.1, STAT3 inh -46.8, STAT3 act-1 142.1*, HSP90 inh 1.6, STAT3 act-2 136.8*, NFkB act 2 109.7 and STAT1 act STAT3c 97.7.
Cc1[nH]n(-c2ccccc2)c(=O)c1N=Nc1ccccc1O was read as C8 TRAIL sens 56.8*, STAT1 inh -4.5, PPC-1+TRAIL kill 46.0, STAT3 inh -76.6, STAT3 act-1 167.6*, HSP90 inh 0.1, STAT3 act-2 171.0*, NFkB act 2 108.7 and STAT1 act STAT3c 123.4*.
COc1ccc(NC(=O)CN(C)C(=O)C23CC4CC(CC(C4)C2)C3)cc1 was read as C8 TRAIL sens 4.9 and HSP90 inh 6.5.
Screening O=C(NCc1ccco1)c1ccc([N+](=O)[O-])o1 returned C8 TRAIL sens 10.1, STAT1 inh 3.9, PPC-1+TRAIL kill 24.4, STAT3 inh 5.6, STAT3 act-1 97.1 and HSP90 inh -1.4.
CCOc1ccc(C)cc1S(=O)(=O)Nc1ccc(Cl)cn1 was read as C8 TRAIL sens -12.9, STAT1 inh 0.9, PPC-1+TRAIL kill 16.8, STAT3 inh 9.4, STAT3 act-1 97.7 and HSP90 inh 1.7.
`O=S(=O)(Nc1ccc2cn[nH]c2c1)c1ccc(Cl)s1` gave C8 TRAIL sens 26.0, STAT1 inh 0.1, PPC-1+TRAIL kill 1.2, STAT3 inh -48.6, STAT3 act-1 138.5*, HSP90 inh 0.8, STAT3 act-2 122.5, NFkB act 2 96.9 and STAT1 act STAT3c 95.0.
For O=C(O)[C@@H](c1ccccc1)N1Cc2ccccc2C1=O the results were C8 TRAIL sens -8.5, STAT1 inh -2.5, PPC-1+TRAIL kill 26.3, STAT3 inh 2.5, STAT3 act-1 102.3 and HSP90 inh 3.3.
Nc1cccc(C2=Nc3cccc4cccc(c34)N2)c1 was read as C8 TRAIL sens 6.0, STAT1 inh 0.8, PPC-1+TRAIL kill 12.4, STAT3 inh -63.1, STAT3 act-1 147.0*, HSP90 inh -0.4, STAT3 act-2 156.7*, NFkB act 2 103.3 and STAT1 act STAT3c 105.1.
`O=c1cc(-c2ccccc2)[nH]n1-c1nc2ccccc2[nH]1` gave C8 TRAIL sens 7.7, STAT1 inh -13.9, PPC-1+TRAIL kill 7.3, STAT3 inh -53.1, STAT3 act-1 154.6*, HSP90 inh 4.5, STAT3 act-2 141.0*, NFkB act 2 157.4* and STAT1 act STAT3c 140.8*.
CCOC(=O)c1ccccc1Nc1cn(C(C)=O)c2ccccc12 was read as C8 TRAIL sens 10.6, STAT1 inh 11.0, PPC-1+TRAIL kill -16.2, STAT3 inh -49.4, STAT3 act-1 149.4*, HSP90 inh 5.9, STAT3 act-2 156.0*, NFkB act 2 96.6 and STAT1 act STAT3c 114.2.
